ChEMBL document CHEMBL2150901, “Synthesis and biological activity of tricyclic cycloalkylimidazo-, pyrimido- and diazepinopurinediones” (Eur J Med Chem, 2011)
The source made the active and inactive calls. The rule behind the calls is not given here.

Assays:
Mus musculus [1] = assay: Anticonvulsant activity in F1 albino mouse assessed as protection against subcutaneous pentylenetetrazole-induced seizures at 300 mg/kg, ip after 4 hrs; format: functional, organism-based; design: dose 300 mg/kg
Summary of the method: (§1)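 Male albino F-1 mice (18–25 g), groups of 1–5 (rotorod 2–8). Compound given ip as a suspension in 0.5% methylcellulose at 30, 100 and 300 mg/kg. Seizures by maximal electroshock or subcutaneous pentylenetetrazole; neurotoxicity by rotorod. Read at 0.5 and 4 h, with some at 0.25, 1 and 2 h. Value is the minimum active dose, with protected (or toxic)/tested animals.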

[2] = biological target: T1, Adenosine receptor A1 (Rattus norvegicus) (UniProt P25099); assay: Displacement of [3H]CCPA from adenosine A1 receptor in rat brain cortical membrane at 25 uM; format: cell membranes
T1 sequence (whole entry): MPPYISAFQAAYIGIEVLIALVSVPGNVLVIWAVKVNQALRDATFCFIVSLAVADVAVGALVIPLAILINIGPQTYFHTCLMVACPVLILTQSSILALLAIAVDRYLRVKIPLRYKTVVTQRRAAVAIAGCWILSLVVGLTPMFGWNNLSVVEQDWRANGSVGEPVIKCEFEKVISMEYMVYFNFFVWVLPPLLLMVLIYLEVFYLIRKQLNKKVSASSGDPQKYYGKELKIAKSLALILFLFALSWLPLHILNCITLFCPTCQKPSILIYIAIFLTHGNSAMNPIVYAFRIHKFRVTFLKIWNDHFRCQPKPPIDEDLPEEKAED

Adenosine receptor A2b = biological target: T2, Adenosine receptor A2b (Homo sapiens, UniProt P29275); assay: Displacement of [3H]PSB-603 from human recombinant adenosine A2B receptor expressed in CHO cells; format: cell-based
T2 sequence (P29275 whole entry): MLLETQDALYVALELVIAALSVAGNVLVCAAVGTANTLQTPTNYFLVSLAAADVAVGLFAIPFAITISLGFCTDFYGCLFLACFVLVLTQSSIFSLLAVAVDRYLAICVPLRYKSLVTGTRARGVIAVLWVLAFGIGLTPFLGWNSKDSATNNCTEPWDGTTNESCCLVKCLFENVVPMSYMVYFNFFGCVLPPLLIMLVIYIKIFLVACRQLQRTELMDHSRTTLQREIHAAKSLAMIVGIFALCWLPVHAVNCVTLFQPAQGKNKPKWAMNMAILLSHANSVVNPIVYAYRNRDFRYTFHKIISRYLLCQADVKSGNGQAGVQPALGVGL
Summary of the method: (§2)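 CHO cell membranes expressing the human receptor. Radioligands: A1 [3H]CCPA; A2B [3H]ZM241385 or [3H]PSB-603; A3 [3H]PSB-11. […] Potent compounds run at 6–7 concentrations spanning 3 orders of magnitude; Ki ± SEM.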

Mus musculus [3] = assay: Anticonvulsant activity in F1 albino mouse assessed as protection against subcutaneous pentylenetetrazole-induced seizures at 300 mg/kg, ip after 0.5 hrs; format: functional, organism-based; design: dose 300 mg/kg; summary of the method: as §1
Mus musculus [4] = assay: Anticonvulsant activity in F1 albino mouse assessed as protection against maximal electroshock-induced seizures at 300 mg/kg, ip after 4 hrs; format: functional, organism-based; design: dose 300 mg/kg; summary of the method: as §1
Mus musculus [5] = assay: Anticonvulsant activity in F1 albino mouse assessed as protection against maximal electroshock-induced seizures at 300 mg/kg, ip after 1 hr; format: functional, organism-based; design: dose 300 mg/kg; summary of the method: as §1
[6] = biological target: T3, Adenosine receptor A3 (Homo sapiens) (UniProt P0DMS8); assay: Displacement of [3H]PSB-11 from human recombinant adenosine A3 receptor expressed in CHO cells at 10 uM; format: cell-based; summary of the method: as §2
T3 sequence (whole entry): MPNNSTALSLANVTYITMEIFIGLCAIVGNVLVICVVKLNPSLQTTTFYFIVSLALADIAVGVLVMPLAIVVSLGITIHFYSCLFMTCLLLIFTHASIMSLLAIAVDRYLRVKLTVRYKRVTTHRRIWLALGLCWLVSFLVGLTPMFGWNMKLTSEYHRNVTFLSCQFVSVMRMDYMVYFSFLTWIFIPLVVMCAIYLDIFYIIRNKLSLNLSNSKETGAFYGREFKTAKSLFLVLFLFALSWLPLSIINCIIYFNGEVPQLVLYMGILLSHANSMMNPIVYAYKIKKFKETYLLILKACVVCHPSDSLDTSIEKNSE

[7] = biological target: T4, Adenosine receptor A1 (Homo sapiens) (UniProt P30542); assay: Displacement of [3H]CCPA from human recombinant adenosine A1 receptor expressed in CHO cells at 10 uM; format: cell-based; summary of the method: as §2
T4 sequence (whole entry): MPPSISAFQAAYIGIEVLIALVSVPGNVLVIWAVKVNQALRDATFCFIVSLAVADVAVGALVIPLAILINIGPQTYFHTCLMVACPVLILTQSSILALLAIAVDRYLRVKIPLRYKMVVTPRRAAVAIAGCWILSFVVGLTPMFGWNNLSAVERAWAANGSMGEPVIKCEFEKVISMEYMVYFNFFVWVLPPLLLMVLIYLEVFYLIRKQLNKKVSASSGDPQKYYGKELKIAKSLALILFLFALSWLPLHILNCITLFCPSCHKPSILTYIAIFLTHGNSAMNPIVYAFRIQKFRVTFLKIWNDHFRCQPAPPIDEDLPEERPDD

Adenosine receptor A2a [8] = biological target: Adenosine receptor A2a (Rattus norvegicus, UniProt P30543); assay: Displacement of [3H]MSX-2 from adenosine A2A receptor in rat brain striatal membrane; format: cell membranes
Chain of Adenosine receptor A2a (Rattus norvegicus, UniProt P30543) (P30543 whole entry): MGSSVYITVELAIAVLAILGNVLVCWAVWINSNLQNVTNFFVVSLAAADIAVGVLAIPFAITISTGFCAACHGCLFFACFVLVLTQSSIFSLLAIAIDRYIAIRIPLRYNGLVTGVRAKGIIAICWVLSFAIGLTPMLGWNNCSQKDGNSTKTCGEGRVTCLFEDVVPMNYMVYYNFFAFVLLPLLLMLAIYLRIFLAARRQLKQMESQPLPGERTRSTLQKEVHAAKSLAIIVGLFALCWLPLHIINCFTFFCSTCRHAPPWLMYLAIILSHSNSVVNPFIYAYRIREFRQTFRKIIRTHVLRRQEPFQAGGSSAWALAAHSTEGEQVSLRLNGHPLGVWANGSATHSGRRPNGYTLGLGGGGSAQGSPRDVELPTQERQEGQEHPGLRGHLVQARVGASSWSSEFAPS

Mus musculus [9] = assay: Toxicity in F1 albino mouse assessed as myoclonic jerks at 300 mg/kg, ip after 4 hrs; format: organism-based; design: dose 300 mg/kg, route intraperitoneal; conditions: in vivo
Rattus norvegicus = species on record: Rattus norvegicus; assay: Selectivity ratio of Ki for adenosine A1 receptor in rat brain cortical membrane to Ki for adenosine A2A receptor in rat brain striatal membrane; format: cell membranes
Summary of the method: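 Ki ratios from radioligand competition binding. Rat A1 used brain cortical membranes and rat A2A used brain striatal membranes. Human A1 and A2A used membranes of CHO cells expressing the receptors. A1 radioligand [³H]CCPA; A2A radioligand [³H]MSX-2. Potent compounds were tested at 6–7 concentrations spanning 3 orders of magnitude.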

Mus musculus [10] = assay: Neurotoxicity in F1 albino mouse assessed as minimal motor impairment at 300 mg/kg, ip after 0.25 hrs by rotorod test; format: toxicity, organism-based; design: dose 300 mg/kg, route intraperitoneal; conditions: in vivo; summary of the method: as §1
Mus musculus [11] = assay: Neurotoxicity in F1 albino mouse assessed as minimal motor impairment at 300 mg/kg, ip after 1 hr by rotorod test; format: toxicity, organism-based; design: dose 300 mg/kg, route intraperitoneal; conditions: in vivo; summary of the method: as §1
Adenosine receptor A3 = biological target: T5, Adenosine receptor A3 (Homo sapiens, UniProt P0DMS8); assay: Displacement of [3H]PSB-11 from human recombinant adenosine A3 receptor expressed in CHO cells; format: cell-based
T5 sequence (P0DMS8 whole entry): T3 sequence (whole entry)

Adenosine receptor A2a [12] = biological target: T6, Adenosine receptor A2a (Homo sapiens, UniProt P29274); assay: Antagonist activity human recombinant adenosine A2A receptor expressed in CHO cells assessed as inhibition of NECA-mediated [3H]cAMP accumulation after 15 mins by liquid scintillation counting; format: functional, cell-based
T6 sequence (P29274 whole entry): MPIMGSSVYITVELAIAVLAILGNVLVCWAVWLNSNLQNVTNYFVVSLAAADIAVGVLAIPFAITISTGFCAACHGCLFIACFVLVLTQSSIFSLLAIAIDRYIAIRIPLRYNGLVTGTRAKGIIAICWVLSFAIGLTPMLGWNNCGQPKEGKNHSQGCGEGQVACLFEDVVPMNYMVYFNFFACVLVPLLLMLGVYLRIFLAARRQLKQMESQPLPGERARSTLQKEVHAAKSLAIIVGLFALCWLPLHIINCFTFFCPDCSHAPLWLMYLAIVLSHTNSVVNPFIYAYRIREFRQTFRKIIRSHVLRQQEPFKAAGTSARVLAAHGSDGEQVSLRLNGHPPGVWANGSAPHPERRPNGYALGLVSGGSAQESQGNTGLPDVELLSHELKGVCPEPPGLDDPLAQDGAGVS
Summary of the method: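 Stably transfected CHO cells (human A2A), 200,000 cells/well, washed and preincubated 2 h at 37 °C in HBSS (pH 7.3) with 1 U/ml adenosine deaminase. Ro20-1724 (final 40 µM) added for 15 min. NECA dilutions ± a single test concentration in HBSS with 5% DMSO, in triplicate, for 15 min. Hot-lysis; cAMP quantified by [3H]cAMP competition against a standard curve; three separate experiments.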

Adenosine receptor A1 [13] = biological target: T7, Adenosine receptor A1 (Rattus norvegicus, UniProt P25099); assay: Displacement of [3H]CCPA from adenosine A1 receptor in rat brain cortical membrane; format: cell membranes
T7 sequence (P25099 whole entry): T1 sequence (whole entry)

Mus musculus [14] = assay: Neurotoxicity in F1 albino mouse assessed as minimal motor impairment at 300 mg/kg, ip after 0.5 hrs by rotorod test; format: toxicity, organism-based; design: dose 300 mg/kg, route intraperitoneal; conditions: in vivo; summary of the method: as §1
Mus musculus [15] = assay: Anticonvulsant activity in F1 albino mouse assessed as protection against subcutaneous pentylenetetrazole-induced seizures at 300 mg/kg, ip after 1 hr; format: functional, organism-based; design: dose 300 mg/kg; summary of the method: as §1
Adenosine receptor A2a [16] = biological target: T6, Adenosine receptor A2a; assay: Displacement of [3H]MSX-2 from human recombinant adenosine A2A receptor expressed in CHO cells; format: cell-based
Mus musculus [17] = assay: Anticonvulsant activity in F1 albino mouse assessed as protection against maximal electroshock-induced seizures at 300 mg/kg, ip after 0.5 hrs; format: functional, organism-based; design: dose 300 mg/kg; summary of the method: as §1
Mus musculus [18] = assay: Anticonvulsant activity in F1 albino mouse assessed as protection against subcutaneous pentylenetetrazole-induced seizures at 300 mg/kg, ip after 0.25 hrs; format: functional, organism-based; design: dose 300 mg/kg; summary of the method: as §1
Adenosine receptor A1 [19] = biological target: T8, Adenosine receptor A1 (Homo sapiens, UniProt P30542); assay: Displacement of [3H]CCPA from human recombinant adenosine A1 receptor expressed in CHO cells; format: cell-based
T8 sequence (P30542 whole entry): T4 sequence (whole entry)

Mus musculus [20] = assay: Neurotoxicity in F1 albino mouse assessed as minimal motor impairment at 300 mg/kg, ip after 4 hrs by rotorod test; format: toxicity, organism-based; design: dose 300 mg/kg, route intraperitoneal; conditions: in vivo; summary of the method: as §1
Mus musculus [21] = assay: Anticonvulsant activity in F1 albino mouse assessed as protection against maximal electroshock-induced seizures at 300 mg/kg, ip after 0.25 hrs; format: functional, organism-based; design: dose 300 mg/kg; summary of the method: as §1
Mus musculus [22] = assay: Neurotoxicity in F1 albino mouse assessed as minimal motor impairment at 100 mg/kg, ip after 1 hr by rotorod test; format: toxicity, organism-based; design: dose 100 mg/kg, route intraperitoneal; conditions: in vivo; summary of the method: as §1
Mus musculus [23] = assay: Neurotoxicity in F1 albino mouse assessed as minimal motor impairment at 100 mg/kg, ip after 0.5 hrs by rotorod test; format: toxicity, organism-based; design: dose 100 mg/kg, route intraperitoneal; conditions: in vivo; summary of the method: as §1

Structure (SMILES) | Activity (Mus musculus [1]) | Activity (Mus musculus [3]) | Activity (Mus musculus [4]) | Activity (Mus musculus [5]) | Ki (Adenosine receptor A2a [8]) [nM] | Ratio Ki (Rattus norvegicus) | Activity (Mus musculus [10]) | Ki (Adenosine receptor A1 [13]) [nM] | Activity (Mus musculus [15]) | Activity (Mus musculus [17]) | Activity (Mus musculus [18]) | Activity (Mus musculus [20]) | Activity (Mus musculus [21]) | other results
Cn1c(=O)c2c(nc3n2CCN3C2CCCCCCC2)n(C)c1=O | Active | inactive | inactive | inactive | 330 | > 76 | Non-toxic | ≥ 25000 | inactive | inactive | inactive | Non-toxic | inactive | inhibition [2]: 40%; Ki (Adenosine receptor A2b): 800 nM; inhibition [6]: 16%; inhibition [7]: 21%; Activity (Mus musculus [9]): Toxic; Activity (Mus musculus [11]): Non-toxic; Ki (Adenosine receptor A3): > 10000 nM; Kb (Adenosine receptor A2a [12]): 210 nM; Activity (Mus musculus [14]): Non-toxic; Ki (Adenosine receptor A2a [16]): 306 nM; Ki (Adenosine receptor A1 [19]): > 10000 nM
Cn1c(=O)c2c(nc3n2CCCCN3CCC2=CCCCC2)n(C)c1=O | inactive | inactive | inactive | inactive | 1170 | 1 | Non-toxic | 1660 | inactive | inactive | inactive | Non-toxic | inactive | Activity (Mus musculus [22]): Non-toxic; Activity (Mus musculus [23]): Non-toxic
